pIC50: −log10 of the molar value.
Columns and labels:
[1] = target: T1, Polyunsaturated fatty acid lipoxygenase ALOX15 (Oryctolagus cuniculus, UniProt P12530); assay: Inhibitory concentration against rabbit reticulocyte 15-lipoxygenase with substrate arachidonic acid
T1 sequence (P12530 whole entry): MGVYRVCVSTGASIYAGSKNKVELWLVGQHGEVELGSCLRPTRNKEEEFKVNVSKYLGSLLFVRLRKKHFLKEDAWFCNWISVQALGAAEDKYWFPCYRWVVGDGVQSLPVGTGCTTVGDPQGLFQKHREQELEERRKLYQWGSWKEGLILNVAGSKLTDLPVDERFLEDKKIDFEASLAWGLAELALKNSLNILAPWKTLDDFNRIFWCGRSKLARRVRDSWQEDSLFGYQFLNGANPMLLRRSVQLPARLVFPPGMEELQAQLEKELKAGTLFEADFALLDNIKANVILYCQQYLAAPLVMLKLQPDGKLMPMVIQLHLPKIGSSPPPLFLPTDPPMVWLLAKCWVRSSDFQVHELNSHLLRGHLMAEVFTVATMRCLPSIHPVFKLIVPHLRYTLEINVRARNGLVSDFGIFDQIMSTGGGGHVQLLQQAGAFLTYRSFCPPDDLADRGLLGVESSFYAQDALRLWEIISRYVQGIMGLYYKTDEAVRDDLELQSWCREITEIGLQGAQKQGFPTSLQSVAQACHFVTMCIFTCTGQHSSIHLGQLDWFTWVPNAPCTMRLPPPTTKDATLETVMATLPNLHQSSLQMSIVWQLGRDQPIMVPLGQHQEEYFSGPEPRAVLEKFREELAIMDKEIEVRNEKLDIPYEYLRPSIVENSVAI
Summary of the method: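 Purified rabbit reticulocyte 15-LO, isolated from phenylhydrazine-treated rabbits, with arachidonic acid as the substrate. IC50 comes from a colorimetric read-out in which the 15-HPETE product oxidizes Fe²⁺ under mildly acidic conditions. Many values were also verified by the spectrophotometric diene-formation rate (A₂₃₄).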

[2] = target: T1, Polyunsaturated fatty acid lipoxygenase ALOX15; assay: Inhibitory concentration against isolated rabbit reticulocyte 15-lipoxygenase measured in the presence of linoleic acid
Summary of the method: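 15-LO was purified from reticulocytes of phenylhydrazine-treated rabbits. Linoleic acid was the substrate. In a colorimetric assay, the 13-HPODE product oxidizes Fe²⁺ under mildly acidic conditions, and IC50 is derived from this. Many values were also checked spectrophotometrically by the rate of diene formation (A₂₃₄).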

[3] = target: T2, Polyunsaturated fatty acid 5-lipoxygenase (Homo sapiens, UniProt P09917); assay: Inhibitory concentration against human 5-lipoxygenase
T2 sequence (P09917 whole entry): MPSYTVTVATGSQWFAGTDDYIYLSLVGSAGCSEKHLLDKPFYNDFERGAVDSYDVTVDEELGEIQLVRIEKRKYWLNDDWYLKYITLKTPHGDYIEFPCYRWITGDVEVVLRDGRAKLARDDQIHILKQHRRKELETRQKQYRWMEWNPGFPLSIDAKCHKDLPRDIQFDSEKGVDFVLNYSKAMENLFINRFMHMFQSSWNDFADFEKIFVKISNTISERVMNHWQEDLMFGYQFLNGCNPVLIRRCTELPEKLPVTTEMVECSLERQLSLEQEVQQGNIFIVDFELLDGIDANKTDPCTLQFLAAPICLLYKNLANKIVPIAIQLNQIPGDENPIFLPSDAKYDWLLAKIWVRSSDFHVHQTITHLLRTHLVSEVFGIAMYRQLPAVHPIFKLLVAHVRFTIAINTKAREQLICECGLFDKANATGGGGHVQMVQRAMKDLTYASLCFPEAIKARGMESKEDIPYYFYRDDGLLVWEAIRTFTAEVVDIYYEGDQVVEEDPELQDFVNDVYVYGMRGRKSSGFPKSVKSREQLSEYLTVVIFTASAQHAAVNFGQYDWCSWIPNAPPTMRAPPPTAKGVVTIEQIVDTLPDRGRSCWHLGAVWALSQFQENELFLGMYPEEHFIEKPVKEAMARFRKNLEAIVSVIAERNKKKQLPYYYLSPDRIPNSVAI
Summary of the method: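 Recombinant human 5-LO enzyme. Inhibition was followed by oxidation of arachidonic acid as the substrate. IC50 values were determined.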

[4] = target: T3, Polyunsaturated fatty acid lipoxygenase ALOX12 (Homo sapiens, UniProt P18054); assay: Inhibitory concentration against human platelet-derived 12-lipoxygenase
T3 sequence (P18054 whole entry): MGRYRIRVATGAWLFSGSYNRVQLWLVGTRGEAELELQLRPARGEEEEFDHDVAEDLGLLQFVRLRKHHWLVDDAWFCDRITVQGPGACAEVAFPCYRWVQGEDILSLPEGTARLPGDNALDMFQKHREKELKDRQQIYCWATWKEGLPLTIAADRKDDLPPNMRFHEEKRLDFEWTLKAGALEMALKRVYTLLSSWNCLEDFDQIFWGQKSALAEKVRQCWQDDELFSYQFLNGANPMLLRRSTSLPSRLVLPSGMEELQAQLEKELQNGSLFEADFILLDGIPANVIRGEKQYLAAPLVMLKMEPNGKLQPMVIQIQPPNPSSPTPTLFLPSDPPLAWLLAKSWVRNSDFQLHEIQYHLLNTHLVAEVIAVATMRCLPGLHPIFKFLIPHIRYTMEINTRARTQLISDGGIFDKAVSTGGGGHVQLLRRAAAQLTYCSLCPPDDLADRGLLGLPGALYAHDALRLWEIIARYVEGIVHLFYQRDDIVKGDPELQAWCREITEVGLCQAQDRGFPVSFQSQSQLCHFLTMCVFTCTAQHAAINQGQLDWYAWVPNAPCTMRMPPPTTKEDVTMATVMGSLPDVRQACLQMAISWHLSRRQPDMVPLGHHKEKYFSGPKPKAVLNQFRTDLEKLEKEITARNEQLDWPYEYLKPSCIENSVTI

Row | Compound | pIC50 [1] | pIC50 [2] | pIC50 [3] | pIC50 [4]
1 | Cc1ccccc1-c1ccc(S(=O)(=O)NCCc2c[nH]c3ccccc23)cc1 | 6.34 | 6.04 |  | 
2 | O=S(=O)(NCCc1c(-c2cc3ccccc3o2)[nH]c2ccccc12)c1ccc(Br)cc1 | 6.79 | 7.52 |  | 
3 | CCCCCc1ccc(S(=O)(=O)NCCc2c(-c3cnc4ccccc4c3)[nH]c3ccccc23)cc1 | 7.30 | 7.89 |  | 
4 | CCCCCc1ccc(S(=O)(=O)NCCc2c(-c3cc4ccccc4o3)[nH]c3ccccc23)cc1 |  |  | < 5.52 | < 5.52
5 | CCCCCc1ccc(S(=O)(=O)NCCc2c(-c3ccc(C(F)(F)F)cc3)[nH]c3ccccc23)cc1 | 6.88 | 7.96 |  | 
6 | O=C(NC1CCCCC1)c1ccc(S(=O)(=O)NCCc2c(-c3cc4ccccc4o3)[nH]c3ccccc23)cc1 | 7.47 | 7.92 |  | 
7 | CCCCCc1ccc(S(=O)(=O)NCCc2c[nH]c3cc(F)ccc23)cc1 | 5.54 |  |  | 
8 | CCc1ccc(S(=O)(=O)NCCc2c[nH]c3ccccc23)cc1 | < 5.00 | < 5.00 |  | 
9 | CCCCNC(=O)c1ccc(S(=O)(=O)NCCc2c(-c3cc4ccccc4o3)[nH]c3ccccc23)cc1 | 6.95 | 7.38 |  | 
10 | COc1ccc(-c2[nH]c3ccccc3c2CCNS(=O)(=O)c2ccc(C)cc2)cc1 | 6.11 | 6.96 |  | 
11 | CCCCc1ccc(-c2ccc(S(=O)(=O)NCCc3c[nH]c4ccccc34)cc2)cc1 | 6.70 | 6.28 |  | 
12 | CCCCCc1ccc(S(=O)(=O)NCCc2c(-c3ccc(OCC)cc3)[nH]c3ccccc23)cc1 | 7.41 | 7.96 |  | 
13 | CCCCCc1ccc(S(=O)(=O)NCCc2c[nH]c3ccc(F)cc23)cc1 | 5.20 |  |  | 
14 | CCCCCc1ccc(S(=O)(=O)NCCc2c[nH]c3ccccc23)cc1 | 5.99 | 6.38 |  | 
15 | CN(C)CCN(C)C(=O)c1ccc(S(=O)(=O)NCCc2c(-c3cc4ccccc4o3)[nH]c3ccccc23)cc1 | 6.42 | 7.12 |  | 
16 | Cc1ccc(S(=O)(=O)NCCc2c[nH]c3ccccc23)cc1 | < 5.00 | < 5.00 |  | 
17 | CCCCCc1ccc(S(=O)(=O)NCCc2c[nH]c3ccc(-c4ccc[nH]4)cc23)cc1 |  | 6.11 |  | 
18 | CCCCCc1ccc(S(=O)(=O)N(C)CCc2c[nH]c3ccccc23)cc1 |  | < 5.00 |  | 
19 | CCCCCc1ccc(S(=O)(=O)NCCc2c(-c3cc4ccccc4o3)n(C)c3ccccc23)cc1 | 5.85 | 6.84 |  | 
20 | CCCCCc1ccc(S(=O)(=O)NCCc2c(-c3ccccc3)[nH]c3ccccc23)cc1 | 6.85 | 7.21 | < 5.52 | < 5.00
21 | CCCCCc1ccc(S(=O)(=O)N2CCC(c3c[nH]c4ccccc34)C2)cc1 (configuration not stated) |  | < 5.00 |  | 
22 | CCCCCc1ccc(S(=O)(=O)NCCc2c(-c3cccc(C)c3)[nH]c3ccccc23)cc1 | 7.24 | 7.60 |  | 
23 | CCCCCc1ccc(S(=O)(=O)NCCCc2c[nH]c3ccccc23)cc1 |  |  | < 5.00 | 5.97
24 | O=S(=O)(NCCCc1c(-c2cc3ccccc3o2)[nH]c2ccccc12)c1ccc(-c2ccccc2)cc1 | 7.77 | 8.10 |  | 
25 | O=S(=O)(NCCc1c[nH]c2ccccc12)c1ccc(-c2ccccc2)cc1 | 5.38 | 5.47 |  | 
26 | CCCCc1ccc(S(=O)(=O)NCCc2c(-c3ccc(OC)cc3)[nH]c3ccccc23)cc1 |  | 6.96 |  | 
27 | CC1=C(CC/C(C)=C/CC/C(C)=C/Cc2cc(O)ccc2O)C(C)(C)CCC1 [JASPAQUINOL] |  | 6.52 |  | 

Other lines, results leading:

Row | pIC50 [1] | pIC50 [2] | pIC50 [3] | pIC50 [4] | Compound
28 | 6.85 | 6.55 |  |  | CC(C)c1ccc(-c2ccc(S(=O)(=O)NCCc3c[nH]c4ccccc34)cc2)cc1
29 | 6.77 | 6.04 |  |  | CC(C)Cc1ccc(-c2ccc(S(=O)(=O)NCCc3c[nH]c4ccccc34)cc2)cc1
30 | 7.11 | 8.00 | < 5.00 | < 5.00 | Cc1ccc(S(=O)(=O)NCCc2c(-c3cc4ccccc4o3)[nH]c3ccccc23)cc1
31 | 5.49 | 5.50 |  |  | CCCc1ccc(S(=O)(=O)NCCc2c[nH]c3ccccc23)cc1
32 | 5.41 |  |  |  | CCCCCc1ccc(S(=O)(=O)NCCc2c[nH]c3ccc(C)cc23)cc1
33 | 5.96 | 5.82 |  |  | COc1ccc(-c2ccc(S(=O)(=O)NCCc3c[nH]c4ccccc34)cc2)cc1
34 | 6.61 | 7.57 |  |  | COc1ccc(-c2[nH]c3ccccc3c2CCNS(=O)(=O)c2ccc(-c3ccccc3)cc2)cc1
35 | 6.33 |  |  |  | Cc1ccc(-c2ccc(S(=O)(=O)NCCc3c[nH]c4ccccc34)cc2)cc1
36 | < 4.52 | 4.62 |  |  | CCCCCc1ccc(S(=O)(=O)NCCc2c[nH]c3cc(C(=O)O)ccc23)cc1
37 | 6.92 | 7.49 | < 5.52 | < 5.00 | CCCCCc1ccc(S(=O)(=O)NCCc2c(-c3ccc(Cl)cc3)[nH]c3ccccc23)cc1
38 |  | 5.80 |  |  | CCCCCc1ccc(S(=O)(=O)NC(C)Cc2c[nH]c3ccccc23)cc1 (configuration not stated)
39 | 5.48 |  |  |  | CCCCCc1ccc(S(=O)(=O)NCCc2c[nH]c3c(C)cccc23)cc1
40 |  | 5.43 |  |  | CN(C)c1cccc2c(S(=O)(=O)NCCc3c[nH]c4ccccc34)cccc12
41 | 5.40 | 5.51 |  |  | CCCCc1ccc(S(=O)(=O)NCCc2c[nH]c3ccccc23)cc1
42 | 6.49 | 6.35 |  |  | Cc1cccc(-c2ccc(S(=O)(=O)NCCc3c[nH]c4ccccc34)cc2)c1
43 | 7.29 | 7.82 |  |  | O=C(Nc1ccccc1)c1ccc(S(=O)(=O)NCCc2c(-c3cc4ccccc4o3)[nH]c3ccccc23)cc1
44 | 6.64 | 6.57 |  |  | CC(C)(C)c1ccc(-c2ccc(S(=O)(=O)NCCc3c[nH]c4ccccc34)cc2)cc1
45 | 6.88 | 7.55 |  |  | CCCCCc1ccc(S(=O)(=O)NCCc2c(-c3cc(OC)ccc3OC)[nH]c3ccccc23)cc1
46 | 7.59 | 7.96 |  |  | COc1ccc(NC(=O)c2ccc(S(=O)(=O)NCCc3c(-c4cc5ccccc5o4)[nH]c4ccccc34)cc2)cc1
47 | 6.33 | 6.59 |  |  | CCc1ccc(-c2ccc(S(=O)(=O)NCCc3c[nH]c4ccccc34)cc2)cc1
48 | 6.33 | 6.63 |  |  | CCCCCc1ccc(S(=O)(=O)NCCc2c[nH]c3cc(C(=O)OC)ccc23)cc1
49 | 7.15 | 8.00 |  |  | CCCCCc1ccc(S(=O)(=O)NCCc2c(-c3ccc4oc5ccccc5c4c3)[nH]c3ccccc23)cc1
50 | 5.39 | 6.36 |  |  | CN(CCO)C(=O)c1ccc(S(=O)(=O)NCCc2c(-c3cc4ccccc4o3)[nH]c3ccccc23)cc1
51 |  | < 5.00 |  |  | COc1ccc(-c2[nH]c3ccccc3c2CCNS(=O)(=O)c2ccc(C(=O)O)cc2)cc1
52 | 6.75 | 7.33 |  |  | O=S(=O)(NCCc1c(-c2cc3ccccc3o2)[nH]c2ccccc12)c1ccc(-c2ccncc2)cc1
